Data as given in PubChem BioAssay.
Unmarked numbers belong to inactive results. Active and inactive are the calls of the source.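 Rule for the calls, unless noted: active = growth inhibition above 25% in both replicates, a cutoff set 3 SD above the mean; inconclusive = above 25% in only one replicate; inactive = the rest.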

Assay: OD615 S. cerevisiae growth inhibition, permissive medium, pilot counter-assay, permissive growth control for S. cerevisiae lifespan shortening project (AID 705)
Settings: OD615, 24 h, at 10 µM, active compounds read high
How it was run: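 Test system: Saccharomyces cerevisiae strain carrying genetically modified DeaD replicative-lifespan system; buffer or medium: SC raffinose/galactose permissive medium; dosing: one dose 10 µM, DMSO 0.25% final; times: 24 h exposure, 30 °C; measured by: OD at 615 nm; read-out basis: growth inhibition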

Compound	growth inhibition
COc1ccc(OC)c(NC(=O)NC2(C(F)(F)F)Oc3ccccc3O2)c1	-4.07%
COc1ccc(S(=O)(=O)NCc2ccc3c(c2)cc(C)n3C)cc1	-0.89%
COc1ccc(C(c2sc3nc(C)nn3c2O)N2CCC(C(N)=O)CC2)cc1OC (stereo not given)	-11.7%
CCN(CC)CCNC(=O)Cn1cnc2sc(C)c(S(=O)(=O)N3CCOCC3)c2c1=O	6.37%
C=C(C)Cn1c(CNC(C)=O)nc2ccccc21	-12.2%
CCOc1ccc(Cn2nnc(C(=O)NCCc3ccccc3)c2N)cc1	1.4%
CC(C)c1nc(SCC(=O)Nc2ccc3c(c2)OCCO3)c2c(=O)n(C)c(=O)n(C)c2n1	0.9%
COc1ccc(OC)c(NC(=O)c2cnc3n(c2=O)CCS3)c1	-1.9%
Cc1[nH]c2ccc(-c3n[nH]c(=S)n3C)cc2c1C	-4.45%
COc1ccccc1-c1c(C#N)c(SCC(=O)N2CCCC2)nc(C)c1C(N)=O	-2.97%
COc1ccc(C2N3CC4(C)CN2CC(C)(C3)C4)cc1OC (stereo not given)	-3.73%
O=S(=O)(NCCOCCNS(=O)(=O)c1ccccc1)c1ccccc1	-6.38%
CC(C)(C)NC(=O)c1ccc(NC(=O)C2COc3ccccc3O2)cc1 (stereo not given)	-6.05%
O=C(Cn1c(=O)oc2cc(S(=O)(=O)N3CCOCC3)ccc21)N1CCc2ccccc2C1	-5.1%
COC(=O)c1ccc(N2C(=O)CC(Sc3n[nH]c(C)n3)C2=O)cc1 (stereo not given)	38.2% (active)
COc1cc(C(=O)Nc2cccc(-c3nc4ccccc4o3)c2C)cc(OC)c1OC	-20.9%
Cc1ccc(C(=O)CC(C(=O)O)c2cn(CCC#N)c3ccccc23)cc1 (stereo not given)	-4%
CC1=C(C(=O)OC2CCCCCCC2)C(c2ccc(O)cc2)NC(=O)N1 (stereo not given)	-3.17%
COc1nc(NC(C)(C)C)nc(Oc2ccc(=O)n(C)n2)n1	-0.24%
CC(CCc1ccco1)NC(=O)Cn1nc(Cc2ccncc2)c2ccccc2c1=O (stereo not given)	-0.065%

Compound	growth inhibition
CSc1nc2c(c(=O)n1-c1ccc(F)cc1)SCC2	-9.67%
COc1ccc(NC(=O)C2CCN(S(=O)(=O)c3cccnc3)CC2)cc1Cl	-8.66%
Nn1c(SCC(=O)Nc2ccc(F)cc2)nnc1-c1ccccn1	-4.5%
COc1ccccc1C1C=C(c2ccccc2)Nc2nnnn21 (stereo not given)	-4.73%
CC1CCN(CC(O)COc2cccc(F)c2)CC1 (stereo not given)	-14.2%
COc1ccc(Cl)cc1Nc1nc(N2CCCC2)nc(N2CCCC2)n1	2.74%
Clc1ccccc1C1CC(c2ccccc2)Nc2ncnn21 (stereo not given)	-10.9%
CCN(CCCNS(=O)(=O)c1ccc2c(c1)CCN2C(C)=O)c1cccc(C)c1	-4.96%
Nc1c(S(=O)(=O)c2ccccc2)c2nc3ccccc3nc2n1Cc1ccco1	-25.5%
O=C(c1cc(F)c(F)cc1Cl)N1CCCCC1	-2.35%
CC(=O)N1CCc2c(sc(NC(=O)C3CC3)c2-c2nc3ccccc3s2)C1	0.95%
CC1=CC(C)(C)N(C(=O)CSc2nnc(-c3ccccc3)o2)c2ccc(C)cc21	-10%
O=C(NCCC1=CCCCC1)NC1CCCCC1	-7.04%
Cn1c(C(=O)N2CCCC2)cc2c(=O)n(C)c3ccccc3c21	-2.97%
COc1ccc(C2C(C(=O)NCCN3CCOCC3)c3ccccc3C(=O)N2C)cc1OC (stereo not given)	-2.92%
CCOc1ccc2nc(NC(=O)Nc3cccs3)sc2c1	-10.4%
CC(=O)N1CCC(Nc2ccc(C)cc2)CC1	-15.6%
CC(C)Sc1nc(-c2cccs2)nc2c1c(=O)n(C)c(=O)n2C	-2.16%
CC(=O)Nc1cc(NC(C)=O)c(CC(C)C)s1	-6.92%
Cc1cc(C)c(NC(=O)C(C)(C)C)c(Cl)c1	-6.4%

Assay: Restrictive medium S. cerevisiae growth inhibition, OD615, pilot screen of yeast lifespan reduction project, restrictive growth control (AID 706;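 active = growth inhibition above a set limit, 3 SD over mean compound inhibition, in both replicates, cut at about 43% in these data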;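 note: modified DeaD lifespan yeast strain shifted to restrictive glucose medium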)
Settings: OD615, 48 h, at 10 µM, active compounds read high
How it was run: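 material = engineered S. cerevisiae DeaD strain | buffer or medium = glucose-based CSMM-D restrictive medium | dosing = one concentration, 10 µM final, 0.25% DMSO | schedule = 4 h pre-growth plus 48 h compound exposure, 30 °C | detection = OD615 absorbance reading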

Compound	growth inhibition [%]
COc1ccc(OC)c(NC(=O)NC2(C(F)(F)F)Oc3ccccc3O2)c1	0.635
COc1ccc(S(=O)(=O)NCc2ccc3c(c2)cc(C)n3C)cc1	-11.2
COc1ccc(C(c2sc3nc(C)nn3c2O)N2CCC(C(N)=O)CC2)cc1OC (stereo not given)	-16.2
CCN(CC)CCNC(=O)Cn1cnc2sc(C)c(S(=O)(=O)N3CCOCC3)c2c1=O	4.68
C=C(C)Cn1c(CNC(C)=O)nc2ccccc21	-25.6
CCOc1ccc(Cn2nnc(C(=O)NCCc3ccccc3)c2N)cc1	2.79
CC(C)c1nc(SCC(=O)Nc2ccc3c(c2)OCCO3)c2c(=O)n(C)c(=O)n(C)c2n1	4.21
COc1ccc(OC)c(NC(=O)c2cnc3n(c2=O)CCS3)c1	-0.45
Cc1[nH]c2ccc(-c3n[nH]c(=S)n3C)cc2c1C	-17.6
COc1ccccc1-c1c(C#N)c(SCC(=O)N2CCCC2)nc(C)c1C(N)=O	-7.78
COc1ccc(C2N3CC4(C)CN2CC(C)(C3)C4)cc1OC (stereo not given)	-17.4
O=S(=O)(NCCOCCNS(=O)(=O)c1ccccc1)c1ccccc1	-1.27
CC(C)(C)NC(=O)c1ccc(NC(=O)C2COc3ccccc3O2)cc1 (stereo not given)	-6.04
O=C(Cn1c(=O)oc2cc(S(=O)(=O)N3CCOCC3)ccc21)N1CCc2ccccc2C1	-8.57
COC(=O)c1ccc(N2C(=O)CC(Sc3n[nH]c(C)n3)C2=O)cc1 (stereo not given)	19
COc1cc(C(=O)Nc2cccc(-c3nc4ccccc4o3)c2C)cc(OC)c1OC	-26.2
Cc1ccc(C(=O)CC(C(=O)O)c2cn(CCC#N)c3ccccc23)cc1 (stereo not given)	3.92
CC1=C(C(=O)OC2CCCCCCC2)C(c2ccc(O)cc2)NC(=O)N1 (stereo not given)	4.04
COc1nc(NC(C)(C)C)nc(Oc2ccc(=O)n(C)n2)n1	-10.7
CC(CCc1ccco1)NC(=O)Cn1nc(Cc2ccncc2)c2ccccc2c1=O (stereo not given)	3.82

Compound	growth inhibition [%]
CSc1nc2c(c(=O)n1-c1ccc(F)cc1)SCC2	-24.3
COc1ccc(NC(=O)C2CCN(S(=O)(=O)c3cccnc3)CC2)cc1Cl	-13.1
Nn1c(SCC(=O)Nc2ccc(F)cc2)nnc1-c1ccccn1	0.845
COc1ccccc1C1C=C(c2ccccc2)Nc2nnnn21 (stereo not given)	4.88
CC1CCN(CC(O)COc2cccc(F)c2)CC1 (stereo not given)	-6.4
COc1ccc(Cl)cc1Nc1nc(N2CCCC2)nc(N2CCCC2)n1	2.22
Clc1ccccc1C1CC(c2ccccc2)Nc2ncnn21 (stereo not given)	-11.2
CCN(CCCNS(=O)(=O)c1ccc2c(c1)CCN2C(C)=O)c1cccc(C)c1	9.51
Nc1c(S(=O)(=O)c2ccccc2)c2nc3ccccc3nc2n1Cc1ccco1	-16.2
O=C(c1cc(F)c(F)cc1Cl)N1CCCCC1	1.34
CC(=O)N1CCc2c(sc(NC(=O)C3CC3)c2-c2nc3ccccc3s2)C1	-2.89
CC1=CC(C)(C)N(C(=O)CSc2nnc(-c3ccccc3)o2)c2ccc(C)cc21	2.73
O=C(NCCC1=CCCCC1)NC1CCCCC1	8.29
Cn1c(C(=O)N2CCCC2)cc2c(=O)n(C)c3ccccc3c21	3.21
COc1ccc(C2C(C(=O)NCCN3CCOCC3)c3ccccc3C(=O)N2C)cc1OC (stereo not given)	-2.97
CCOc1ccc2nc(NC(=O)Nc3cccs3)sc2c1	-19.9
CC(=O)N1CCC(Nc2ccc(C)cc2)CC1	-9.18
CC(C)Sc1nc(-c2cccs2)nc2c1c(=O)n(C)c(=O)n2C	-19
CC(=O)Nc1cc(NC(C)=O)c(CC(C)C)s1	2.99
Cc1cc(C)c(NC(=O)C(C)(C)C)c(Cl)c1	6.2
